# Measured values taken from ChEMBL document CHEMBL4130623, “Discovery of Highly Potent Pinanamine-Based Inhibitors against Amantadine- and Oseltamivir-Resistant Influenza A Viruses” (J Med Chem, 2018).
# Calls of active or inactive are those of the source.
# Assays:
# Influenza A virus [1] = assay: Antiviral activity against Influenza A virus (A/Guangzhou/GIRD/07/2009 (H1N1)) infected in MDCK cells assessed as reduction in virus-induced cytopathic effect after 48 hrs by microscopic analysis; format: functional, organism-based
# Method in brief: (§1)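 MDCK monolayers (5×10^4 cells/well, grown 24 h) were rinsed twice, infected with 100 TCID50 virus for 2 h at 37 °C in 5% CO2, and the inoculum was removed. Two-fold serial compound dilutions in DMEM with 1.5 µg/mL trypsin were added and incubated 48 h at 34 °C. CPE percentage was scored by microscope and EC50 fitted by non-linear regression.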
# Influenza A virus [2] = assay: Antiviral activity against Influenza A virus (A/WSN/33) by CCK-8 reagent based assay; format: functional, organism-based; details: A/WSN/1933(H1N1)
# Influenza A virus [3] = assay: Antiviral activity against Influenza A virus (A/HK/68) by CCK-8 reagent based assay; format: functional, organism-based
# [4] = Cytotoxicity against MDCK cells assessed as change in cell morphology after 48 hrs by microscopic analysis; format: cell-based, Canis lupus familiaris; details: dog
# Method in brief: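 MDCK monolayers (5×10^4 cells/well, 24 h) were rinsed twice with PBS and exposed to two-fold serial compound dilutions in DMEM for 48 h. Wells were examined by microscope. The concentration giving minimal change in cell morphology was taken as the minimum cytotoxic concentration (MCC).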
# Influenza A virus [5] = assay: Antiviral activity against Influenza A virus (A/WSN/33 (H1N1)) infected in MDCK cells assessed as reduction in virus-induced cytopathic effect after 48 hrs by microscopic analysis; format: functional, organism-based; details: A/WSN/1933(H1N1); method in brief: as §1
# Influenza A virus [6] = assay: Antiviral activity against Influenza A virus (A/PR/8/34 (H1N1)) infected in MDCK cells assessed as reduction in virus-induced cytopathic effect after 48 hrs by microscopic analysis; format: functional, organism-based; details: A/Puerto Rico/8/1934(H1N1); method in brief: as §1
# Influenza A virus [7] = assay: Antiviral activity against Influenza A virus (A/HK/68(H3N2)) infected in MDCK cells assessed as reduction in virus-induced cytopathic effect after 48 hrs by microscopic analysis; format: functional, organism-based; method in brief: as §1
# H3N2 subtype = assay: Antiviral activity against Influenza A virus (A/Aichi/2/68 (H3N2)) infected in MDCK cells assessed as reduction in virus-induced cytopathic effect after 48 hrs by microscopic analysis; format: functional, organism-based; details: A/Aichi/2/1968(H3N2); method in brief: as §1
# Influenza A virus [8] = assay: Antiviral activity against Influenza A virus (A/duck/Guangdong/1/1996 (H7N3)) infected in MDCK cells assessed as reduction in virus-induced cytopathic effect after 48 hrs by microscopic analysis; format: functional, organism-based; method in brief: as §1
# Influenza A virus [9] = assay: Antiviral activity against Influenza A virus (A/duck/HK/Y280/97 (H9N2)) infected in MDCK cells assessed as reduction in virus-induced cytopathic effect after 48 hrs by microscopic analysis; format: functional, organism-based; method in brief: as §1
# Influenza A virus [10] = assay: Antiviral activity against Influenza A virus (A/California/07/2009(H1N1)) infected in human A549 cells assessed as reduction in plaque area after 3 days post infection by crystal violet-staining based assay; format: functional, organism-based; details: A549, 72 h
# Method in brief: (§2)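 A549 monolayers were infected at 0.01 MOI for 1 h at 37 °C, then washed twice with PBS. Cells were overlaid with 1% agar DMEM containing compound, 2 µg/mL trypsin and 0.3% BSA. Two to three days post-infection, monolayers were fixed and stained with 0.1% crystal violet.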
# Influenza A virus [11] = assay: Antiviral activity against Influenza A virus (A/Texas/04/2009(H1N1)) infected in human A549 cells assessed as reduction in plaque area after 3 days post infection by crystal violet-staining based assay; format: functional, organism-based; details: A549, 72 h; method in brief: as §2
# Influenza A virus [12] = assay: Antiviral activity against Influenza A virus (A/PR/8/34 (H1N1)) infected in MDCK cells assessed as inhibition of virus yield dosed at -1 to 2 hrs post infection and measured after 24 hrs; format: functional, organism-based; details: A/Puerto Rico/8/1934(H1N1)
# Method in brief: (§3)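 Confluent MDCK cells were infected with 100 TCID50 virus and adsorbed 1 h at 4 °C (adsorption defined as -1 h), then washed. Compound at 10 µM was present only during the stated interval, then washed out with PBS. Cells were kept in medium with 1.5 µg/mL TPCK-trypsin at 37 °C. After 24 h, plates were freeze-thawed and supernatant yield was titrated by TCID50.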
# [13] = molecular target: Hemagglutinin (Influenza A virus (A/Puerto Rico/8/1934(H1N1))) (UniProt P03452); assay: Inhibition of Influenza A virus A/PR/8/34 HA1 domain assessed as reduction in virus-induced aggregation of chicken erythrocytes at 0.75 to 1500 uM incubated for 1 hr with virus followed by transfer of compound-virus preparation to chicken erythrocytes solution measured after 40 mins
# Method in brief: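 Two-fold serial compound dilutions in PBS were mixed with an equal volume of virus and incubated 1 h. The mixture was added to an equal volume of fresh 0.5% chicken red blood cells in Alsever's solution. After 40 min at room temperature, erythrocyte aggregation was read visually.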
# [14] = molecular target: Hemagglutinin (Influenza A virus (A/Puerto Rico/8/1934(H1N1))) (UniProt P03452); assay: Inhibition of Influenza A virus A/PR/8/34 HA2-mediated hemolysis preincubated with virus for 30 mins followed by chicken red blood cells addition measured after 30 mins by spectrophotometric analysis
# Method in brief: (§4)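 Virus (100 µL) was incubated with two-fold serial compound dilutions in PBS for 30 min at 37 °C. An equal volume of chicken red blood cells in citric acid-sodium citrate (pH 5.0) was added and incubated 30 min at 37 °C, then centrifuged at 400 × g. Supernatant absorbance was read at 540 nm, with mock-infected background subtracted. IC50 is the concentration giving 50% hemolysis inhibition. Two independent experiments were run.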
# [15] = molecular target: Hemagglutinin (Influenza A virus (strain A/Aichi/2/1968 H3N2)) (UniProt P03437); assay: (§5) Inhibition of Influenza A virus A/Aichi/2/68 (H3N2) HA2-mediated hemolysis preincubated with virus for 30 mins followed by chicken red blood cells addition measured after 30 mins by spectrophotometric analysis; details: Influenza A virus (A/Aichi/2/1968(H3N2)); method in brief: as §4
# Hemagglutinin = Hemagglutinin (Influenza A virus (strain A/Aichi/2/1968 H3N2), UniProt P03437); assay: as §5; set-up: species or system Influenza A virus (A/Aichi/2/1968(H3N2)); method in brief: as §4
# Influenza A virus [16] = assay: Antiviral activity against Influenza A virus (A/PR/8/34 (H1N1)) infected in MDCK cells assessed as inhibition of virus yield dosed at 0 to 2 hrs post infection and measured after 24 hrs; format: functional, organism-based; details: A/Puerto Rico/8/1934(H1N1); method in brief: as §3
# Hemagglutinin (Influenza A virus (A/Puerto Rico/8/1934(H1N1))), sequence (P03452 whole entry, the tested form may be a part): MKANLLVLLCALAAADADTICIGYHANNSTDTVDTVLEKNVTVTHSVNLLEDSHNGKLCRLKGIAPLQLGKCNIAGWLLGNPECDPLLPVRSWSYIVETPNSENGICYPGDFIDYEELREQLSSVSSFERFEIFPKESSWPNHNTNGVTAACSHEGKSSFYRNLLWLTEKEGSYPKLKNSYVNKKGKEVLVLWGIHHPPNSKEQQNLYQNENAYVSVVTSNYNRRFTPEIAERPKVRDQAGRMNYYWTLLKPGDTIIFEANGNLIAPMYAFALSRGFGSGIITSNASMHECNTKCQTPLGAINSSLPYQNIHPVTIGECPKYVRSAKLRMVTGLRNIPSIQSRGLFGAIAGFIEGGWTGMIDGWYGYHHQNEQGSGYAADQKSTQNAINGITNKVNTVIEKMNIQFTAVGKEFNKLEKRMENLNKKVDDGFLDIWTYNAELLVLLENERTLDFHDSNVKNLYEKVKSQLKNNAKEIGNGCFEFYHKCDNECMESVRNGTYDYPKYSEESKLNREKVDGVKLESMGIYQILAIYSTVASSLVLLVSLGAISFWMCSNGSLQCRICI
smiles,measurement,setting,value
"C[C@@H]1C2CC(C[C@H]1NCc1sccc1C1CC1)C2(C)C (single isomer, unassigned)",EC50,Influenza A virus [1],0.3 µM
same,Activity,Influenza A virus [2],Active
same,Activity,Influenza A virus [3],Active
same,MCC at 48 h,[4],25 µM
same,EC50,Influenza A virus [5],1.48 µM
same,EC50,Influenza A virus [6],2.23 µM
same,EC50,Influenza A virus [7],5.38 µM
same,EC50,H3N2 subtype,4.55 µM
same,EC50,Influenza A virus [8],4.58 µM
same,EC50,Influenza A virus [9],6.79 µM
same,EC50,Influenza A virus [10],0.34 µM
same,EC50,Influenza A virus [11],0.1 µM
same,inhibition,Influenza A virus [12],Active
same,inhibition,[13],inactive
same,inhibition,[14],Dose-dependent effect
same,inhibition,[15],Dose-dependent effect
same,IC50,Hemagglutinin,1.23 µM
same,inhibition,Influenza A virus [16],Active
